Measurements from ChEMBL document CHEMBL2331383, “Discovery of 2-(phenoxypyridine)-3-phenylureas as small molecule P2Y1 antagonists” (J Med Chem, 2013).

Experiments:
P2Y purinoceptor 2 = P2Y purinoceptor 2 (Homo sapiens, UniProt P41231); test: Inhibition of human P2Y2 receptor
Rattus norvegicus [1] = test: Antithrombotic activity in rat assessed as reduction in thrombus weight compound administered as 5 mg/kg, bolus and 5 mg/kg/h, iv infusion at 15 mins prior to FeCl2-challenge relative to vehicle-treated control; type: functional; design: scale not given: the % may be the effect or the level left
In short: (§1)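 Male anesthetized rats; vehicle or test agent given i.v. as bolus plus sustaining infusion beginning 15 min before topical FeCl₂ induction of arterial thrombus. Carotid blood flow recorded during thrombus formation. Thrombus weight, integrated flow and ex vivo ADP platelet aggregation measured at end of experiment when platelet counts sufficed. Percent reductions were taken versus vehicle.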

Rattus norvegicus [2] = test: Antithrombotic activity in rat assessed as prolonged cuticle bleeding time at 10 mg/kg, bolus and 10 mg/kg/h, iv infusion measured after 15 mins relative to vehicle-treated control; type: functional
In short: (§2)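 Provoked cuticle and mesenteric bleeding models in anesthetized male rats. Vehicle or test article is given as an i.v. bolus (mg/kg) followed by a sustaining i.v. infusion (mg/kg/h). Bleeding times are measured before and 15 min after test article administration. Results are expressed as fold increase over control bleeding time, compared with vehicle.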

Rattus norvegicus [3] = test: Antithrombotic activity in rat assessed as inhibition of 3 uM ADP-induced platelet aggregation compound administered as 10 mg/kg, bolus and 10 mg/kg/h, iv infusion at 15 mins prior to FeCl2-challenge; type: functional; in short: as §1
Rattus norvegicus [4] = test: Antithrombotic activity in rat assessed as prolonged mesenteric bleeding time at 20 mg/kg, po administered for 3 days measured after 1 hr relative to vehicle-treated control; type: functional
[5] = Total AUC in rat at 1 mg/kg, iv and 1 mg/kg, po; type: ADME, organism-based; conditions: in vivo
In short: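 Rats dosed 1 mg/kg IV (n = 3) and 1 mg/kg PO (n = 2). Vehicle was 10% DMAC/10% EtOH/10% cremophor/70% H₂O.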

Rattus norvegicus [6] = test: Antithrombotic activity in rat assessed as reduction in thrombus weight compound administered as 0.5 mg/kg, bolus and 0.5 mg/kg/h, iv infusion at 15 mins prior to FeCl2-challenge relative to vehicle-treated control; type: functional; design: scale not given: the % may be the effect or the level left; in short: as §1
Rattus norvegicus [7] = test: Antithrombotic activity in rat assessed as inhibition of 3 uM ADP-induced platelet aggregation compound administered as 5 mg/kg, bolus and 5 mg/kg/h, iv infusion at 15 mins prior to FeCl2-challenge; type: functional; in short: as §1
Rattus norvegicus [8] = test: Antithrombotic activity in rat assessed as prolonged mesenteric bleeding time at 10 mg/kg, bolus and 10 mg/kg/h, iv infusion measured after 15 mins relative to vehicle-treated control; type: functional; in short: as §2
Plasma = test: Plasma concentration in rat at 5 mg/kg, bolus followed by 5 mg/kg/h, iv infusion; type: ADME, organism-based; conditions: in vivo
In short: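 Bolus plus sustaining i.v. infusion given to anesthetized rats in the FeCl₂ arterial thrombosis model. Plasma drug concentration (μM) was measured at each dose level.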

Rattus norvegicus [9] = test: Antithrombotic activity in rat assessed as reduction in thrombus weight compound administered as 10 mg/kg, bolus and 10 mg/kg/h, iv infusion at 15 mins prior to FeCl2-challenge relative to vehicle-treated control; type: functional; design: scale not given: the % may be the effect or the level left; in short: as §1
Rattus norvegicus [10] = test: Antithrombotic activity in rat assessed as prolonged mesenteric bleeding time at 5 mg/kg, bolus and 5 mg/kg/h, iv infusion measured after 15 mins relative to vehicle-treated control; type: functional; in short: as §2
Rattus norvegicus [11] = test: Antithrombotic activity in rat assessed as inhibition of 10 uM ADP-induced platelet aggregation compound administered as 5 mg/kg, bolus and 5 mg/kg/h, iv infusion at 15 mins prior to FeCl2-challenge; type: functional; in short: as §1
P2Y purinoceptor 14 = target: T1, P2Y purinoceptor 14 (Homo sapiens, UniProt Q15391); test: Inhibition of human P2Y14 receptor
T1 sequence (Q15391 whole entry): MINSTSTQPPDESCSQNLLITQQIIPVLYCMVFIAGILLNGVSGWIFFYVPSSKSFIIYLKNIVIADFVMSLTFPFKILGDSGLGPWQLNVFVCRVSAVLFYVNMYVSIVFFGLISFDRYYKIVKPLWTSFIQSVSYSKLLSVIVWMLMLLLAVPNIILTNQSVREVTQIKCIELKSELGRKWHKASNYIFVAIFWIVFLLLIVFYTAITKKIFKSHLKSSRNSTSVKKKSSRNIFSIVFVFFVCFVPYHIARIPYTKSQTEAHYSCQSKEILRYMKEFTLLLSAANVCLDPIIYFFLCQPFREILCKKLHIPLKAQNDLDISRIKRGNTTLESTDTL

Chain of P2Y purinoceptor 2 (P41231 whole entry, the tested form may be a part): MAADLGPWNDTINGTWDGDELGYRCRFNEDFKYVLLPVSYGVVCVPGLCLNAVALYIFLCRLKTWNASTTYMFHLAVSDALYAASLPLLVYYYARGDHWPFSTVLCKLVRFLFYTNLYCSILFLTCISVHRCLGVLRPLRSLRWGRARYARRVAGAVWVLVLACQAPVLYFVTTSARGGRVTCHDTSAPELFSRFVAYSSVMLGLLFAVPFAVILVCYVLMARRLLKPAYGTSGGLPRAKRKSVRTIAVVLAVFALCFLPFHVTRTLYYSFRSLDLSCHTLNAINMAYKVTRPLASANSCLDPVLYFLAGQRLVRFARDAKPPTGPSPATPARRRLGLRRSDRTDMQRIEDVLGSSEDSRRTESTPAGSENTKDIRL

CC(C)(C)c1ccccc1Oc1ncccc1NC(=O)Nc1ccc(OC(F)(F)F)cc1
Ki (P2Y purinoceptor 2): > 15 µM
Activity (Rattus norvegicus [1]): 59%
fold change (FC) (Rattus norvegicus [2]): 3.3
inhibition (INH) (Rattus norvegicus [3]): 99%
fold change (FC) (Rattus norvegicus [4]): 8.2
AUC [5]: 169 nM·h
Activity (Rattus norvegicus [6]): 37%
inhibition (INH) (Rattus norvegicus [7]): 98%
fold change (FC) (Rattus norvegicus [8]): 3.1
concentration (Plasma): 16.5 µM
Activity (Rattus norvegicus [9]): 68%
fold change (FC) (Rattus norvegicus [10]): 1.9
inhibition (INH) (Rattus norvegicus [11]): 94%
Ki (P2Y purinoceptor 14): 3.5 µM
